Compounds with a hit are over-represented: about 3.5% of the library has one in this group of screens.
MrgX1 agonist = agonists of human MrgX1 receptor, primary screen, HEK293 cells, Fluo-4 calcium flux | Fluo-4 calcium fluorescence, agonist mode; hits give high values | B-score at 10 µM | actives 0.44% (n = 310,000) | AID 588627, 2011;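 active = calcium response B-score plate-corrected fluorescence ratio at least 3 library SD, with starting fluorescence B-score inside 5 SD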
Target sequence (Q96LB2 whole entry, looked up): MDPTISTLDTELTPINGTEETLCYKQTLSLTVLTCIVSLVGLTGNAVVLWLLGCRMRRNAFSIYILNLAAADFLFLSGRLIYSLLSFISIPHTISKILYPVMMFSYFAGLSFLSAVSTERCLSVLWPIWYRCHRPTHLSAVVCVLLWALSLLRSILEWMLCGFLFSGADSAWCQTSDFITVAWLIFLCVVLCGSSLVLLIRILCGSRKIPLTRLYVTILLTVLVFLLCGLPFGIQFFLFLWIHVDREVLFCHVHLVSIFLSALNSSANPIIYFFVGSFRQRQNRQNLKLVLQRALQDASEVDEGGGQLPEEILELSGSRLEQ
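Material: MrgX1-expressing HEK293 cells; input: 15,000 cells per well; doses: test compound given as first of three sequential additions; schedule: overnight plating before 1 h dye loading; technique: Fluo-4 NW calcium-flux fluorescence, kinetic read; evaluation: baseline-normalised fluorescence change ratio, B-scored; control set: plate-wise positive and negative controls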
RGS4 block = RGS4 inhibitors, primary screen, cell-based, HEK293 M3R inducible RGS4, calcium flux; Regulator of G-protein signaling 4 (Homo sapiens), P49798; Fluo-4 calcium flux; hits give high values; triggered by carbachol at its EC20; B-score at 10 µM; actives 0.45% (n = 310,000);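 active = B-score, a plate-corrected calcium signal, over three deviations above library mean, with baseline fluorescence within five deviations of library mean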;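 also: RGS4 expression induced by doxycycline in cells with stable M3 receptor; B-score is computed from the integrated fluorescence ratio over baseline after carbachol; higher B-score means a larger calcium signal and so more RGS4 inhibition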
Target sequence (P49798 whole entry, looked up): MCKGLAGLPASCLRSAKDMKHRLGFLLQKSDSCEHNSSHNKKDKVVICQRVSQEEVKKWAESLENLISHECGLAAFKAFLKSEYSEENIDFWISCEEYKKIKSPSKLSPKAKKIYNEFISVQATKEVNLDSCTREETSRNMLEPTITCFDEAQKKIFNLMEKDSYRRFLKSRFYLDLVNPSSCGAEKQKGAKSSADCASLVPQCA
MrgX1 antag = antagonists of human MrgX1 receptor, primary screen, HEK293 cells, Fluo-4 calcium flux. B-score at 10 µM. actives 1.3% (n = 310,000). BAM8-22 antagonism; hits give low values. AID 588676, 2011;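 active = calcium-response B-score plate-corrected more than 3 library SD below zero, starting fluorescence within 5 deviations, no agonist response on first addition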;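 also: peak minus trough fluorescence over baseline after final BAM8-22 challenge near maximal dose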
RGS4 pot = RGS4 potentiators or activators, primary screen, cell-based, HEK293 M3R inducible RGS4, calcium flux | carbachol calcium flux Fluo4; hits give low values | B-score at 10 µM | actives 0.92% (n = 310,000);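 active = B-score of the integrated calcium signal more than 4 SD below the library mean, with starting fluorescence not abnormally high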;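 also: negative B-score means reduced calcium response which marks RGS4 activation or potentiation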
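Also added: carbachol at ECmax as muscarinic agonist stimulus; Assay system: HEK293 cells with stable M3R and inducible RGS4; Timing: overnight RGS4 induction, 30 min dye load 37 °C, 20 min compound RT; Measured by: Fluo4-AM (2 µM) calcium-flux fluorescence, kinetic read.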
MrgX1 allo act = positive allosteric modulators of MrgX1, primary screen, HEK293 cells, Fluo-4 calcium flux | Mas-related G-protein coupled receptor member X1 (Homo sapiens), Q96LB2 | FDSS; hits give high values | B-score at 10 µM | actives 0.63% (n = 310,000) | AID 588675, 2011;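 active = plate-corrected calcium response at least 3 library SD above typical, normal starting fluorescence, not activating the receptor alone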;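 also: compound read alongside a low EC10 to EC30 dose of BAM8-22 agonist; peak minus trough fluorescence over baseline measured at the second addition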
A number is an active result.

What do the screens show for `CCOc1ccccc1NC(=O)CN(c1ccc(C)cc1)S(=O)(=O)c1c(C)n[nH]c1C`?
MrgX1 agonist: inactive; RGS4 block: inactive; MrgX1 antag: inactive; RGS4 pot: inactive; MrgX1 allo act: inactive

Results for CCCCN(C(=O)COC(=O)COc1c(C)cc(C)cc1C)c1c(N)n(CCC)c(=O)[nH]c1=O ?
MrgX1 agonist: inactive; RGS4 block: inactive; MrgX1 antag: -8.2; RGS4 pot: inactive; MrgX1 allo act: inactive

What do the screens show for `O=[N+]([O-])c1cccc(S(=O)(=O)N/N=C/c2ccc(O)cc2)c1`?
MrgX1 agonist: inactive; RGS4 block: inactive; MrgX1 antag: inactive; RGS4 pot: inactive; MrgX1 allo act: 6.62

How did O=C(COC(=O)C12CC3CC(CC(C3)C1)C2)Nc1ccc([N+](=O)[O-])cc1Cl do in these assays?
MrgX1 agonist: inactive; RGS4 block: inactive; MrgX1 antag: -6.6; RGS4 pot: inactive; MrgX1 allo act: inactive

What do the screens show for `Cc1ccc(N2C(=O)c3ccccc3C2C(=O)c2ccc(C)c(C)c2O)cc1` (configuration not stated)?
MrgX1 agonist: inactive; RGS4 block: inactive; MrgX1 antag: inactive; RGS4 pot: -7; MrgX1 allo act: inactive

Results for Cc1nnc(N2C(=O)C(O)=C(C(=O)c3ccco3)C2c2ccc(C(C)(C)C)cc2)s1 (configuration not stated) ?
MrgX1 agonist: 27; RGS4 block: inactive; MrgX1 antag: inactive; RGS4 pot: inactive; MrgX1 allo act: inactive

Results for CC(C)C[C@H](NC(=O)C1CC(=O)N(c2ccc(F)cc2)C1)C(=O)N1CCCCC1 (some centres not stated) ?
MrgX1 agonist: inactive; RGS4 block: inactive; MrgX1 antag: inactive; RGS4 pot: inactive; MrgX1 allo act: inactive

What do the screens show for `COc1cccc(-c2cc(CC3(O)CCN(CCCc4ccccc4)CC3)on2)c1`?
MrgX1 agonist: inactive; RGS4 block: inactive; MrgX1 antag: inactive; RGS4 pot: inactive; MrgX1 allo act: inactive

Results for CCCN1C2=C(C(=O)CC(C)(C)C2)C(c2ccc(F)cc2)C2=C1c1ccccc1C2=O (configuration not stated) ?
MrgX1 agonist: inactive; RGS4 block: inactive; MrgX1 antag: -8.7; RGS4 pot: inactive; MrgX1 allo act: inactive

What do the screens show for `COC(=O)C1=C(c2ccc(OC)cc2)OC(=O)C1(C)C`?
MrgX1 agonist: inactive; RGS4 block: inactive; MrgX1 antag: inactive; RGS4 pot: inactive; MrgX1 allo act: inactive

What do the screens show for `CCN(CC)c1ccc(/C=C2\SC(N)=NC2=O)cc1`?
MrgX1 agonist: 33.1; RGS4 block: inactive; MrgX1 antag: inactive; RGS4 pot: inactive; MrgX1 allo act: inactive

Results for O=C(NCC1CCCN1S(=O)(=O)c1cccs1)c1ccccc1 (configuration not stated) ?
MrgX1 agonist: inactive; RGS4 block: inactive; MrgX1 antag: inactive; RGS4 pot: inactive; MrgX1 allo act: inactive

How did CN1CCc2c(sc(NC(=O)Cc3ccccc3)c2C(N)=O)C1 do in these assays?
MrgX1 agonist: inactive; RGS4 block: inactive; MrgX1 antag: inactive; RGS4 pot: inactive; MrgX1 allo act: inactive

Results for COc1ccc(/C(=C/c2ccc(OC(F)F)c(OC)c2)C(=O)O)cc1OC ?
MrgX1 agonist: inactive; RGS4 block: inactive; MrgX1 antag: -5.76; RGS4 pot: inactive; MrgX1 allo act: inactive

How did Cc1ccc(-c2nnc(SCC(=O)NC(=O)Nc3ccc(C)cc3C)n2N)cc1 do in these assays?
MrgX1 agonist: inactive; RGS4 block: inactive; MrgX1 antag: inactive; RGS4 pot: inactive; MrgX1 allo act: inactive

Results for O=c1c2ccccc2nc(/C=C/c2cccc([N+](=O)[O-])c2)n1CCCO ?
MrgX1 agonist: inactive; RGS4 block: inactive; MrgX1 antag: inactive; RGS4 pot: inactive; MrgX1 allo act: 7.2

How did COC(=O)c1cccc(S(=O)(=O)N2CCN(c3nc4ccccc4s3)CC2)c1 do in these assays?
MrgX1 agonist: inactive; RGS4 block: inactive; MrgX1 antag: inactive; RGS4 pot: inactive; MrgX1 allo act: inactive

How did COc1ccc(C(=O)NC(=S)NNC(=O)c2cccc(C)c2)cc1 do in these assays?
MrgX1 agonist: 102; RGS4 block: inactive; MrgX1 antag: inactive; RGS4 pot: -8.4; MrgX1 allo act: inactive

What do the screens show for `CC1=NN(C(N)=S)C(=O)C1N=Nc1cccc(Cl)c1C` (configuration not stated)?
MrgX1 agonist: inactive; RGS4 block: inactive; MrgX1 antag: inactive; RGS4 pot: inactive; MrgX1 allo act: 8.6

What do the screens show for `COc1ccc(S(=O)(=O)N2CCCCC2)cc1NC(=O)CCNC(=O)c1ccc(Br)cc1`?
MrgX1 agonist: inactive; RGS4 block: inactive; MrgX1 antag: inactive; RGS4 pot: inactive; MrgX1 allo act: inactive

How did Cc1ccc(-c2nc(N)s[n+]2-c2ccccc2)cc1 do in these assays?
MrgX1 agonist: inactive; RGS4 block: inactive; MrgX1 antag: inactive; RGS4 pot: -9.8; MrgX1 allo act: inactive

Results for COc1ccc(NC(=O)COC(=O)CCNS(=O)(=O)c2ccccc2)cc1OC ?
MrgX1 agonist: inactive; RGS4 block: inactive; MrgX1 antag: inactive; RGS4 pot: inactive; MrgX1 allo act: inactive

What do the screens show for `O=C(NC(C(=O)N/N=C/c1cccnc1)c1n[nH]c(=O)c2ccccc12)c1ccccc1` (configuration not stated)?
MrgX1 agonist: 36; RGS4 block: inactive; MrgX1 antag: inactive; RGS4 pot: inactive; MrgX1 allo act: inactive

What do the screens show for `COc1ccc(CN2C3CCCC2CC(NC(=O)Nc2ccccc2)C3)cc1` (configuration not stated)?
MrgX1 agonist: inactive; RGS4 block: inactive; MrgX1 antag: inactive; RGS4 pot: inactive; MrgX1 allo act: inactive

Results for O=C(NNC(=O)C1CC2CCC1C2)c1sc2ccccc2c1Cl (configuration not stated) ?
MrgX1 agonist: inactive; RGS4 block: inactive; MrgX1 antag: inactive; RGS4 pot: inactive; MrgX1 allo act: 6.9

What do the screens show for `O=c1[nH]c2ccc(Br)cc2c(-c2ccccc2)c1N1CCOCC1`?
MrgX1 agonist: inactive; RGS4 block: inactive; MrgX1 antag: inactive; RGS4 pot: inactive; MrgX1 allo act: inactive

What do the screens show for `COc1ccc2c(ccn2S(=O)(=O)c2ccccc2)c1`?
MrgX1 agonist: inactive; RGS4 block: inactive; MrgX1 antag: inactive; RGS4 pot: inactive; MrgX1 allo act: inactive

Results for CC1=NN(c2ccccc2)C(=O)/C1=C/c1ccc(Cl)cc1 ?
MrgX1 agonist: inactive; RGS4 block: inactive; MrgX1 antag: inactive; RGS4 pot: inactive; MrgX1 allo act: inactive

How did O=C(CCc1nc2ccccc2c(=O)[nH]1)Nc1nnc(SCc2ccc(F)cc2)s1 do in these assays?
MrgX1 agonist: inactive; RGS4 block: inactive; MrgX1 antag: inactive; RGS4 pot: inactive; MrgX1 allo act: inactive

How did COC(=O)c1ccc(NC(=O)Nc2ccc([N+](=O)[O-])cc2)cc1 do in these assays?
MrgX1 agonist: inactive; RGS4 block: inactive; MrgX1 antag: -7.6; RGS4 pot: inactive; MrgX1 allo act: inactive

Source: PubChem (Johns Hopkins Ion Channel Center)
